Data: ChEMBL document CHEMBL1148991, “Antifungal flavonoids from Hildegardia barteri” (J Nat Prod, 2005)
Values after ≈ are worked out from the molar mass of the structure shown.

How the values were obtained:
Assay type in all cases: functional, organism-based
[1] = tested on: Candida albicans; assay: Antifungal activity against azole-sensitive Candida albicans by broth microdilution assay
Procedure, shortened: (§1)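 Follow-up panel of recent drug-resistant and drug-sensitive clinical Candida isolates, tested alongside quality control strains C. krusei ATCC 6258 and C. parapsilopsis ATCC 22019.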

[2] = tested on: Candida albicans; assay: Antifungal activity against polyene-resistant Candida albicans by broth microdilution assay; procedure, shortened: as §1
[3] = tested on: Nakaseomyces glabratus; assay: Antifungal activity against polyene-resistant Candida glabrata by broth microdilution assay; procedure, shortened: as §1
[4] = tested on: Candida albicans; assay: Antifungal activity against azole-resistant Candida albicans by broth microdilution assay; procedure, shortened: as §1
[5] = tested on: Nakaseomyces glabratus; assay: Antifungal activity against azole-resistant Candida glabrata by broth microdilution assay; procedure, shortened: as §1
[6] = tested on: Pichia kudriavzevii; assay: Antifungal activity against azole-resistant Candida krusei by broth microdilution assay; procedure, shortened: as §1

SMILES | IC50 [1] | IC50 [2] | IC50 [3] | IC50 [4] | IC50 [5] | IC50 [6]
Oc1cc2c(cc1O)[C@@H]1Oc3cc4c(cc3[C@@H]1CO2)OCO4 | 128 µg/mL (≈ 426 µM) | 128 µg/mL (≈ 426 µM) | 32 µg/mL (≈ 107 µM) | 32 µg/mL (≈ 107 µM) | 32 µg/mL (≈ 107 µM) | 128 µg/mL (≈ 426 µM)
C[C@@H]1[C@H](O)[C@@H](C)/C=C/C=C/C=C/C=C/C=C/C=C/C=C/[C@H](O[C@@H]2O[C@H](C)[C@@H](O)[C@H](N)[C@@H]2O)C[C@@H]2O[C@](O)(C[C@@H](O)C[C@@H](O)[C@H](O)CC[C@@H](O)C[C@@H](O)CC(=O)O[C@H]1C)C[C@H](O)[C@H]2C(=O)O [AMPHOTERICIN B] | – | 3 µg/mL (≈ 3.25 µM) | 4 µg/mL (≈ 4.33 µM) | – | – | –
Cc1c(O)c(C)c2c(c1O)C(=O)C[C@@H](c1ccc(O)cc1)O2 [FARREROL] | > 32 µg/mL | > 32 µg/mL | > 32 µg/mL | > 32 µg/mL | > 32 µg/mL | > 32 µg/mL
OC(Cn1cncn1)(Cn1cncn1)c1ccc(F)cc1F [FLUCONAZOLE] | 0.12 µg/mL (≈ 0.392 µM) | – | – | 256 µg/mL (≈ 836 µM) | 256 µg/mL (≈ 836 µM) | 128 µg/mL (≈ 418 µM)
COc1cc2c(cc1O)C[C@H](c1cc3c(cc1O)OCO3)CO2 [HILDEGARDIOL] | > 128 µg/mL | > 128 µg/mL | > 128 µg/mL | ≥ 64 µg/mL | ≥ 64 µg/mL | > 128 µg/mL
C[C@@H](c1ncncc1F)[C@](O)(Cn1cncn1)c1ccc(F)cc1F [VORICONAZOLE] | 0.007 µg/mL (≈ 0.02 µM) | – | – | 4 µg/mL (≈ 11.5 µM) | 8 µg/mL (≈ 22.9 µM) | 1 µg/mL (≈ 2.86 µM)
